Data reported in ChEMBL document CHEMBL4266043, “Nuclear Factor Erythroid 2-Related Factor 2 Activating Triterpenoid Saponins from Camellia japonica Roots” (J Nat Prod, 2018).
Calls of active or inactive are those of the source. The rule behind the calls is not given here.

Experiments:
Assay type in all cases: cell-based
[1] = molecular target: T1, Nuclear factor erythroid 2-related factor 2 (Homo sapiens) (UniProt Q16236); test: Activation of Nrf2 in human HaCaT cells at 25 uM after 6 hrs by ARE-driven luciferase reporter gene assay relative to control
T1 sequence (whole entry): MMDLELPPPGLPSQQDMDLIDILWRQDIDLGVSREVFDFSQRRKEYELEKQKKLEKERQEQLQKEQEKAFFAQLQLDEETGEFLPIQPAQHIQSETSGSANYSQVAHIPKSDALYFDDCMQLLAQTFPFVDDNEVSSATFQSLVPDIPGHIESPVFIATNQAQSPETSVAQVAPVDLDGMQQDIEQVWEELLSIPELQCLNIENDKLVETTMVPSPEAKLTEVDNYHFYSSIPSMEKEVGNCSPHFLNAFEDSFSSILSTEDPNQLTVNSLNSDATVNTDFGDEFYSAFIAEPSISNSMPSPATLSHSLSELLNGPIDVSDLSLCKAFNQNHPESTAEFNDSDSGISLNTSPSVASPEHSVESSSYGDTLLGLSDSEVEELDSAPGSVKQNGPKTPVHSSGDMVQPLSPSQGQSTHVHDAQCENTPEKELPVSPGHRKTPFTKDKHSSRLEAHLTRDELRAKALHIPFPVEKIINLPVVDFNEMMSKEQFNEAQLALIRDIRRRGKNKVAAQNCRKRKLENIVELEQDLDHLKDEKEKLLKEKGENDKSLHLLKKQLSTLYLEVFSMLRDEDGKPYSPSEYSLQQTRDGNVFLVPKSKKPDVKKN
How it was run: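 Used HaCaT cells stably carrying 3xARE-luciferase, in RPMI 1640 with 10% FBS at 37 °C, 5% CO2, plated overnight. Exposure 6 h at 25 μM. Cells lysed in passive lysis buffer 15 min at room temperature. Luciferase read by kit and normalized to total protein, expressed versus vehicle. Mean ± SD from three independent experiments, t test.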

[2] = molecular target: T1, Nuclear factor erythroid 2-related factor 2 (Homo sapiens); test: Activation of Nrf2 in human HaCaT cells assessed as increase in nuclear Nrf2 accumulation at 25 uM after 6 hrs by Western blot analysis
How it was run: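 HaCaT cells grown to 60−70% confluency, treated 6 h at 25 μM (vehicle DMSO 0.1%). Nuclear fraction obtained with M-PER lysis (10 min on ice), spin at 3000 rpm, pellet resuspended, sonicated, protein by BCA. 25 μg protein run on 10% SDS-PAGE, nitrocellulose transfer, milk block, anti-Nrf2 and histone H3 antibodies, HRP secondary, ECL detection.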

[3] = Cytotoxicity against human HaCaT cells assessed as cell viability at 25 uM after 24 hrs by MTT assay; settings: read-out: Activity
How it was run: (§1)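 MTT assay on HaCaT cells (RPMI 1640, 10% FBS, 37 °C, 5% CO2), plated overnight, then exposed 24 h to 3.125–25 μM. MTT (5 mg/mL solution) added for 2 h, medium removed, formazan dissolved in DMSO and read at 570 nm. Viability given as percent, mean ± SD of three independent experiments.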

HaCaT = test: Cytotoxicity against human HaCaT cells assessed as decrease in cell viability at 3.125 to 25 uM after 24 hrs by MTT assay; how it was run: as §1

Row | Compound | Activity [1] | Activity [2] | fold change (FC) [1] | viability at 24 h, 25 µM [3] [%] | Activity (HaCaT)
1 | C/C=C(/C)C(=O)O[C@H]1[C@H](OC(=O)CC(C)C)[C@]2(CO)[C@H](O)C[C@]3(C)C(=CC[C@@H]4[C@@]5(C)CC[C@H](O[C@@H]6O[C@H](C(=O)O)[C@@H](O)[C@H](O[C@@H]7OC[C@H](O)[C@H](O[C@@H]8O[C@@H](C)[C@H](O)[C@@H](O)[C@H]8O)[C@H]7O)[C@H]6O)[C@@](C)(CO)[C@@H]5CC[C@]43C)[C@@H]2CC1(C)C | Active | Active | – | 69.7 | –
2 | C/C=C(/C)C(=O)O[C@H]1[C@H](OC(=O)CC(C)C)[C@]2(CO)[C@H](O)[C@H](O)[C@]3(C)C(=CC[C@@H]4[C@@]5(C)CC[C@H](O[C@@H]6O[C@H](C(=O)O)[C@@H](O)[C@H](O[C@@H]7OC[C@H](O)[C@H](O[C@@H]8O[C@@H](C)[C@H](O)[C@@H](O)[C@H]8O)[C@H]7O)[C@H]6O)[C@@](C)(C=O)[C@@H]5CC[C@]43C)[C@@H]2CC1(C)C | Active | Active | – | – | Non-Toxic
3 | CCC(C)C(=O)O[C@H]1[C@H](O)C(C)(C)C[C@H]2C3=CC[C@@H]4[C@@]5(C)CC[C@H](O[C@@H]6O[C@H](C(=O)O)[C@@H](O)[C@H](O[C@@H]7OC[C@H](O)[C@H](O[C@@H]8O[C@@H](C)[C@H](O)[C@@H](O)[C@H]8O)[C@H]7O)[C@H]6O)[C@@](C)(CO)[C@@H]5CC[C@@]4(C)[C@]3(C)[C@@H](OC(=O)CC(C)C)[C@@H](O)[C@]21CO (stereo not given in full) | Active | Active | – | – | Non-Toxic
4 | C/C=C(/C)C(=O)O[C@H]1[C@H](OC(=O)C(C)CC)[C@]2(CO)[C@H](OC(C)=O)C[C@]3(C)C(=CC[C@@H]4[C@@]5(C)CC[C@H](O[C@@H]6O[C@H](C(=O)O)[C@@H](O)[C@H](O[C@@H]7OC[C@H](O)[C@H](O[C@@H]8O[C@@H](C)[C@H](O)[C@@H](O)[C@H]8O)[C@H]7O)[C@H]6O)[C@@](C)(CO)[C@@H]5CC[C@]43C)[C@@H]2CC1(C)C (stereo not given in full) | Active | Active | – | – | Non-Toxic
5 | C/C=C(/C)C(=O)O[C@H]1[C@H](OC(=O)CC(C)C)[C@]2(CO)[C@H](OC(C)=O)[C@H](OC(C)=O)[C@]3(C)C(=CC[C@@H]4[C@@]5(C)CC[C@H](O[C@@H]6O[C@H](C(=O)O)[C@@H](O)[C@H](O[C@@H]7OC[C@H](O)[C@H](O[C@@H]8O[C@@H](C)[C@H](O)[C@@H](O)[C@H]8O)[C@H]7O)[C@H]6O)[C@@](C)(CO)[C@@H]5CC[C@]43C)[C@@H]2CC1(C)C | Active | Active | – | – | Non-Toxic

Second part, led by results:

Row | Activity [1] | Activity [2] | fold change (FC) [1] | Compound | viability at 24 h, 25 µM [3] [%] | Activity (HaCaT)
6 | – | Active | 4 | C/C=C(/C)C(=O)O[C@H]1[C@H](OC(=O)/C(C)=C\C)[C@]2(CO)[C@H](O)[C@H](O)[C@]3(C)C(=CC[C@@H]4[C@@]5(C)CC[C@H](O[C@@H]6O[C@H](C(=O)O)[C@@H](O)[C@H](O[C@@H]7OC[C@H](O)[C@H](O[C@@H]8O[C@@H](C)[C@H](O)[C@@H](O)[C@H]8O)[C@H]7O)[C@H]6O)[C@@](C)(CO)[C@@H]5CC[C@]43C)[C@@H]2CC1(C)C | – | Non-Toxic
7 | – | Active | 3 | C/C=C(/C)C(=O)O[C@H]1[C@H](OC(=O)/C(C)=C/C)[C@]2(CO)[C@H](O)[C@H](O)[C@]3(C)C(=CC[C@@H]4[C@@]5(C)CC[C@H](O[C@@H]6O[C@H](C(=O)O)[C@@H](O)[C@H](O[C@@H]7OC[C@H](O)[C@H](O[C@@H]8O[C@@H](C)[C@H](O)[C@@H](O)[C@H]8O)[C@H]7O)[C@H]6O)[C@@](C)(CO)[C@@H]5CC[C@]43C)[C@@H]2CC1(C)C | – | Non-Toxic
8 | Active | Active | – | C/C=C(/C)C(=O)O[C@H]1[C@H](OC(=O)C(C)CC)[C@]2(CO)[C@H](O)C[C@]3(C)C(=CC[C@@H]4[C@@]5(C)CC[C@H](O[C@@H]6O[C@H](C(=O)O)[C@@H](O)[C@H](O[C@@H]7OC[C@H](O)[C@H](O[C@@H]8O[C@@H](C)[C@H](O)[C@@H](O)[C@H]8O)[C@H]7O)[C@H]6O)[C@@](C)(CO)[C@@H]5CC[C@]43C)[C@@H]2CC1(C)C (stereo not given in full) | 72.7 | –
9 | Active | Active | – | C/C=C(/C)C(=O)O[C@H]1[C@H](OC(=O)C(C)CC)[C@]2(CO)[C@H](O)[C@H](O)[C@]3(C)C(=CC[C@@H]4[C@@]5(C)CC[C@H](O[C@@H]6O[C@H](C(=O)O)[C@@H](O)[C@H](O[C@@H]7OC[C@H](O)[C@H](O[C@@H]8O[C@@H](C)[C@H](O)[C@@H](O)[C@H]8O)[C@H]7O)[C@H]6O)[C@@](C)(C=O)[C@@H]5CC[C@]43C)[C@@H]2CC1(C)C (stereo not given in full) | – | Non-Toxic
10 | – | Active | 2 | C/C=C(/C)C(=O)O[C@H]1[C@H](OC(=O)C(C)CC)[C@]2(CO)[C@H](O)[C@H](O)[C@]3(C)C(=CC[C@@H]4[C@@]5(C)CC[C@H](O[C@@H]6O[C@H](C(=O)O)[C@@H](O)[C@H](O[C@@H]7OC[C@H](O)[C@H](O[C@@H]8O[C@@H](C)[C@H](O)[C@@H](O)[C@H]8O)[C@H]7O)[C@H]6O)[C@@](C)(CO)[C@@H]5CC[C@]43C)[C@@H]2CC1(C)C (stereo not given in full) | – | Non-Toxic
